Converted amounts (≈) assume the structure as drawn. The source made the active and inactive calls. The rule behind the calls is not given here.
Columns and labels:
[1] = target: T1, Enoyl-acyl carrier reductase (Toxoplasma gondii, UniProt Q6UCJ9); test: Inhibition of Toxoplasma gondii enoyl reductase
T1 sequence (Q6UCJ9 whole entry): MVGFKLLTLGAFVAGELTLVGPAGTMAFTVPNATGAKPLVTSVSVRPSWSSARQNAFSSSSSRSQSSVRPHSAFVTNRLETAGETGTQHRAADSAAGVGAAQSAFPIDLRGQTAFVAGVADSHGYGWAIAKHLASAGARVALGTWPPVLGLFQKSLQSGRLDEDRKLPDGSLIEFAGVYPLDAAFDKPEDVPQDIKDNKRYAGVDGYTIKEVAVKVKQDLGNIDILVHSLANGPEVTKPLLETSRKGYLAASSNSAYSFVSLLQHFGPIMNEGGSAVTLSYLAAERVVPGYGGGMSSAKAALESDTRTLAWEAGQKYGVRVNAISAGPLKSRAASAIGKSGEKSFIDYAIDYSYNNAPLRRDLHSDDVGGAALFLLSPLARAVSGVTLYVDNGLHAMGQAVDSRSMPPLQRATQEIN
How it was run: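 Recombinant TgENR (20 nM) was assayed in 100 mM Na/K phosphate pH 7.5, 150 mM NaCl and 100 μM NADH. Compounds were added in DMSO (2% final), and reactions were started at 25°C with 100 μM crotonyl-CoA. NADH consumption was followed at 340 nm.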

Toxoplasma gondii [2] = test: Antiparasitic activity against Toxoplasma gondii infected in HFF after 24 hrs by [3H]uracil incorporation assay; type: functional
How it was run: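 Human foreskin fibroblasts were infected with T. gondii tachyzoites and given 1 h to invade before inhibitors were added. Cultures ran 3 days, then 3H-uracil was added for a further day. Parasite growth was read as uracil incorporation by liquid scintillation counting. MIC50 and MIC90 are the concentrations giving 50% and 90% growth inhibition. There were 6 replicate samples per group.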

HFF [3] = test: Toxicity to HFF at highest concentration; type: cell-based; details: human
How it was run: (§1)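 Host-cell toxicity was tested on non-confluent fibroblast monolayers by 3H-thymidine incorporation, alongside visual inspection of monolayer integrity. Testing ran simultaneously with the parasite inhibition assay, and the highest concentration tested was scored.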

HFF [4] = test: Toxicity to HFF; type: cell-based; details: human; how it was run: as §1
Toxoplasma gondii [5] = test: Antiparasitic activity against Toxoplasma gondii RH infected in ip dosed CD1 mouse; type: functional, organism-based
How it was run: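 CD1 mice were infected intraperitoneally with 2000 RH (Type 1) parasites, a lethal inoculum. Inhibitors were given intraperitoneally at 10mg/kg. Read-outs were peritoneal parasite burden by microscopy at day 5 and survival up to day 5 post-infection. There were 6 mice per group.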

CYP2C9 = CYP2C9 (Homo sapiens, UniProt P11712); test: Inhibition of CYP2C9 at 10 uM; type: ADME
How it was run: (§2)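 Inhibition was measured against recombinant CYP450 isozymes 2C9, 2D6 and 3A4, each with compound at 10μM, and reported as percent inhibition.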

[6] = Metabolic stability in human liver microsome assessed as compound remaining after 60 mins; type: ADME; details: liver microsomes, read-out: INH
How it was run: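 Compounds were incubated with pooled human liver microsomes for 60 minutes, and the percentage of parent compound remaining was measured.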

CYP2D6 = CYP2D6 (Homo sapiens, UniProt P10635); test: Inhibition of CYP2D6 at 10 uM; type: ADME; how it was run: as §2
CYP3A4 = CYP3A4 (Homo sapiens, UniProt P08684); test: Inhibition of CYP3A4 at 10 uM; type: ADME; how it was run: as §2
Chain of CYP3A4 (P08684 whole entry): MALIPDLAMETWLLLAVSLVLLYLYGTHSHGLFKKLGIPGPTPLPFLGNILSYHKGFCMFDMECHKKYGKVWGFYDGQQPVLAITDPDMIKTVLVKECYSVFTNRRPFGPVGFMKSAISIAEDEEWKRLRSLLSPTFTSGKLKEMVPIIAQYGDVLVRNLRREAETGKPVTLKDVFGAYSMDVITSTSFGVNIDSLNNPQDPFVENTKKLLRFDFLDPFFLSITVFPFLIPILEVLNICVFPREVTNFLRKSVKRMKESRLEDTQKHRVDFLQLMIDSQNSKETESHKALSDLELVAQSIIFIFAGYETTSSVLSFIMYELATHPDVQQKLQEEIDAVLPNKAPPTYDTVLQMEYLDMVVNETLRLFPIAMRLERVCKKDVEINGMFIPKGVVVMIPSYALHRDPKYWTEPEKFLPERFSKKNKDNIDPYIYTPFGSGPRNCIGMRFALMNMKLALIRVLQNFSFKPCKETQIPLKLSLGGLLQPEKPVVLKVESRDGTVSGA

Chain of CYP2D6 (P10635 whole entry): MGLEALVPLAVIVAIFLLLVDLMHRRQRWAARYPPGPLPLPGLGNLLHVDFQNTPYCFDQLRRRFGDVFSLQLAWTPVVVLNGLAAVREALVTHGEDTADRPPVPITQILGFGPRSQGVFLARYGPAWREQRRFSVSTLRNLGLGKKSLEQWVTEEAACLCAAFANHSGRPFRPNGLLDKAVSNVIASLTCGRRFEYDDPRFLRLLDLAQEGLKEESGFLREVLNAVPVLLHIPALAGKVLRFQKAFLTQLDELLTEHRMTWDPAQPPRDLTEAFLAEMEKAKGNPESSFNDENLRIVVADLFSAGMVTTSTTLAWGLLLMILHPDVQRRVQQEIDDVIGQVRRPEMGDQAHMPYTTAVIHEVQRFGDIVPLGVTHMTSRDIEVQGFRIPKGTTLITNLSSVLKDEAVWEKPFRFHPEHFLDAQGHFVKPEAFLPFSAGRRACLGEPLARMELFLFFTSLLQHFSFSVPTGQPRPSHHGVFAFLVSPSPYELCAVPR
Chain of CYP2C9 (P11712 whole entry): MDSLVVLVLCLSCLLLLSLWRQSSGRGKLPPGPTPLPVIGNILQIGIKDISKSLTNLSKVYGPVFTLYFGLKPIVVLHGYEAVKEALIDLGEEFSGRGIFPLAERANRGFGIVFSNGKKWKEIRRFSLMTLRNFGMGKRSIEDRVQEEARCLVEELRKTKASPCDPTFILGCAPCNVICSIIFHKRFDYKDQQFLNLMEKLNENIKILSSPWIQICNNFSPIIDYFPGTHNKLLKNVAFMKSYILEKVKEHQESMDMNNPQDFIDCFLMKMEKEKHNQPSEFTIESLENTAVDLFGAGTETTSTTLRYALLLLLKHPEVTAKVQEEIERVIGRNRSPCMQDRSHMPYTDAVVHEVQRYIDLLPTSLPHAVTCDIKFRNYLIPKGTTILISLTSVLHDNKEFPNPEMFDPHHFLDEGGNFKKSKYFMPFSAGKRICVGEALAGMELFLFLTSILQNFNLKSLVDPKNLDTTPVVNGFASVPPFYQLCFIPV

Compound | IC50 [1] [nM] | MIC50 (Toxoplasma gondii [2]) [µM] | MIC90 (Toxoplasma gondii [2]) [µM] | Activity (HFF [3]) | Activity (HFF [4]) [µM] | Activity (Toxoplasma gondii [5]) | inhibition at 10 µM (CYP2C9) [%] | remaining at 1 h [6] [%] | inhibition at 10 µM (CYP2D6) [%] | inhibition at 10 µM (CYP3A4) [%]
O=[N+]([O-])c1ccccc1Oc1ccc(Cl)cc1O | 290 | 14 (≈ 3.72 µg/mL) | 23 (≈ 6.11 µg/mL) | Non-toxic |  |  |  |  |  | 
N#Cc1ccc(Cn2ccc(OCc3ccccc3)cc2=O)c(Cl)c1 | > 20000 | 18 (≈ 6.31 µg/mL) | 23 (≈ 8.07 µg/mL) | Non-toxic |  |  |  |  |  | 
Nc1ncccc1C(=O)Nc1cc(Cl)ccc1Oc1ccccc1 | > 20000 | 17 (≈ 5.78 µg/mL) | 24 (≈ 8.15 µg/mL) | Non-toxic |  |  |  |  |  | 
CN(Cc1cc2ccccc2n1C)C(=O)/C=C/c1ccc(N)nc1 |  | > 6 | > 6 | Non-toxic | > 6 |  |  |  |  | 
Oc1cc(Cl)ccc1Oc1ccc(-c2ccccc2)cc1 |  | 6 (≈ 1.78 µg/mL) | 20 (≈ 5.94 µg/mL) | Non-toxic |  |  |  |  |  | 
CC(=O)Nc1ccc(/C=C/C(=O)N(C)Cc2cc3ccccc3n2C)cn1 |  | > 6 | > 6 | Non-toxic | > 6 |  |  |  |  | 
COc1ccc(NC(=O)/C=C/c2ccc(N)nc2)cc1 |  | > 6 | > 6 | Non-toxic | > 6 |  |  |  |  | 
O=C(O)c1ccc(Cn2ccc(OCc3ccccc3)cc2=O)c(Cl)c1 |  | > 24 | > 24 |  |  |  |  |  |  | 
CCCc1ccc(Oc2ccc([N+](=O)[O-])cc2[N+](=O)[O-])c(O)c1 | < 20 | 2 (≈ 0.637 µg/mL) | 6 (≈ 1.91 µg/mL) | Non-toxic | < 1.5 |  |  |  |  | 
CCCc1ccc(Oc2cccc(Cl)c2)c(O)c1 |  | > 6 | > 6 | Non-toxic | > 6 |  |  |  |  | 
Oc1cc(Cl)ccc1Oc1cnccn1 |  | > 6 | > 6 | Non-toxic | > 6 |  |  |  |  | 
CCCc1cc(O)c(Oc2ccc(C#N)cc2Cl)c(O)c1 | < 20 | 15 (≈ 4.56 µg/mL) | 22 (≈ 6.68 µg/mL) | Non-toxic |  |  |  |  |  | 
CCCc1cc(O)c(Oc2ccc(C(N)=O)cc2)c(O)c1 | 280 | 20 (≈ 5.75 µg/mL) | > 24 | Non-toxic |  |  |  |  |  | 
O=c1[nH]c2ccccc2n1Cc1ccc([N+](=O)[O-])cc1 |  | 20 (≈ 5.39 µg/mL) | > 24 |  |  |  |  |  |  | 
CC(=O)Nc1ccc(Oc2ccc(Cl)cc2O)cn1 |  | > 24 | > 24 |  |  |  |  |  |  | 
CCCc1cc(O)c(Oc2ccc(C#N)cc2Cl)c(OC)c1 |  | > 6 | > 6 | Non-toxic | > 6 |  |  |  |  | 
Oc1cc(Cl)ccc1Oc1ccc(Cl)cc1Cl [TRICLOSAN] |  | 5 (≈ 1.45 µg/mL) | > 6 |  | > 6 |  |  |  |  | 
CCCc1ccc(Oc2ccc(N)cc2)c(O)c1 | < 20 | 6 (≈ 1.46 µg/mL) | > 6 | Non-toxic | 3 |  |  |  |  | 
O=c1cc(OCc2ccccc2)ccn1Cc1ccc([N+](=O)[O-])cc1Cl | > 20000 | 3 (≈ 1.11 µg/mL) | 15 (≈ 5.56 µg/mL) | Non-toxic |  |  |  |  |  | 
O=C(c1ccc([N+](=O)[O-])cc1)n1c(=O)[nH]c2ccccc21 |  | > 24 | > 24 |  |  |  |  |  |  | 
CCCc1ccc(Oc2cccc(B(O)O)c2)c(O)c1 | 174 | 5 (≈ 1.36 µg/mL) | 6 (≈ 1.63 µg/mL) | Non-toxic | > 6 |  |  |  |  | 
O=[N+]([O-])c1ccc(Oc2ccc(Cl)cc2O)c(Cl)c1 |  | 4 (≈ 1.2 µg/mL) | 6 (≈ 1.8 µg/mL) | Non-toxic | 4 | Active | > 85 | 51.2 | < 22 | < 22
O=c1[nH]c2ccccc2n1-c1ccc([N+](=O)[O-])c(Cl)c1 |  | > 24 | > 24 |  |  |  |  |  |  | 
Nc1ccccc1CNC(=O)COc1ccc([N+](=O)[O-])cc1 |  | > 24 | > 24 |  |  |  |  |  |  | 
NC(=O)c1ccc(Cn2ccc(OCc3ccccc3)cc2=O)c(Cl)c1 |  | > 24 | > 24 |  |  |  |  |  |  | 
CC(C)(C)C(=O)Nc1cc(Cl)ccc1Oc1ccccc1 |  | > 6 | > 6 | Non-toxic | > 6 |  |  |  |  | 
Oc1ccc(Oc2ccccc2)c(O)c1 |  | > 6 | > 6 | Non-toxic | 6 |  |  |  |  | 

Compound | IC50 [1] [nM] | MIC50 (Toxoplasma gondii [2]) [µM] | MIC90 (Toxoplasma gondii [2]) [µM] | Activity (HFF [3]) | Activity (HFF [4]) [µM] | Activity (Toxoplasma gondii [5]) | inhibition at 10 µM (CYP2C9) [%] | remaining at 1 h [6] [%] | inhibition at 10 µM (CYP2D6) [%] | inhibition at 10 µM (CYP3A4) [%]
C/C=C/C=C/C(=O)Nc1ccc(Oc2ccc(Cl)cc2O)cc1 | > 2000 | 6 (≈ 1.98 µg/mL) | > 6 |  | 6 |  |  |  |  | 
Oc1cc(Cl)ccc1Oc1ccccc1 |  | 5 (≈ 1.1 µg/mL) | > 6 | Non-toxic | > 6 |  |  |  |  | 
CCCc1ccc(Oc2ccc([N+](=O)[O-])cc2)c(O)c1 | < 20 | 6 (≈ 1.64 µg/mL) | > 6 | Non-toxic | > 6 |  |  |  |  | 
CCOC(=O)C(C)OC(=O)c1cc(Oc2ccc(C(F)(F)F)cc2Cl)ccc1[N+](=O)[O-] (configuration not stated) [LACTOFEN] |  | 16 (≈ 7.39 µg/mL) | 23 (≈ 10.6 µg/mL) | Non-toxic |  |  |  |  |  | 
C/C=C/C=C/C(=O)Nc1ccc(Oc2ccc(Cl)cc2Cl)c(O)c1 | 2000 | 14 (≈ 5.1 µg/mL) | 22 (≈ 8.01 µg/mL) | Non-toxic |  |  |  |  |  | 
O=[N+]([O-])c1ccc(Oc2ccc(Cl)cc2O)cc1 | 45 | 17 (≈ 4.52 µg/mL) | 23 (≈ 6.11 µg/mL) | Non-toxic |  |  |  |  |  | 
CCCc1ccc(Oc2cccc([N+](=O)[O-])c2)c(O)c1 |  | > 6 | > 6 | Non-toxic | 6 |  |  |  |  | 
CC(=O)Nc1ccccc1Oc1ccc(Cl)cc1O |  | > 24 | > 24 |  |  |  |  |  |  | 
COc1ccc(NC(=O)COc2ccc([N+](=O)[O-])cc2)cc1 |  | 23 (≈ 6.95 µg/mL) | > 24 |  |  |  |  |  |  | 
CCCc1cc(O)c(Oc2ccc(C#N)cc2)c(O)c1 |  | > 6 | > 6 | Non-toxic | 3 |  |  |  |  | 
Oc1ccc(Oc2ccc(O)cc2O)cc1 |  | > 6 | > 6 | Non-toxic | 6 |  |  |  |  | 
COc1ccc(COc2ccn(Cc3ccccc3Cl)c(=O)c2)cc1 | > 20000 | 17 (≈ 6.05 µg/mL) | 23 (≈ 8.18 µg/mL) | Non-toxic |  |  |  |  |  | 
CC(C)(C)C(=O)Oc1cc(Cl)ccc1Oc1ccc(Cl)cc1Cl | 3000 | 4 (≈ 1.49 µg/mL) | 6 (≈ 2.24 µg/mL) | Non-toxic | > 6 |  |  |  |  | 
Oc1ccc(Oc2ccc(Cl)cc2O)cc1 |  | > 6 | > 6 | Non-toxic | > 6 |  |  |  |  | 
CC(=O)Nc1ccc(Oc2ccc(Cl)cc2O)cc1 |  | > 24 | > 24 |  |  |  |  |  |  | 
CCCc1cc(O)c(Oc2ccc(C(=O)O)cc2Cl)c(O)c1 |  | > 24 | > 24 | Non-toxic |  |  |  |  |  | 
CCCc1cc(O)c(Oc2ccc(-c3nn[nH]n3)cc2)c(O)c1 |  | > 24 | > 24 | Non-toxic |  |  |  |  |  | 
Oc1cc(Cl)ccc1Oc1cccnc1 | 2800 | > 6 | > 6 | Non-toxic | > 6 |  |  |  |  | 
Nc1ccc(/C=C/C(=O)NCc2ccccc2N)cn1 |  | > 6 | > 6 | Non-toxic | > 6 |  |  |  |  | 
Nc1cc(Cl)ccc1Oc1ccccc1 | > 20000 | 6 (≈ 1.32 µg/mL) | > 6 | Non-toxic |  |  |  |  |  | 
O=c1cc(OCCCn2c3ccccc3c3ccccc32)ccn1Cc1ccccc1Cl | > 2000 | 2 (≈ 0.886 µg/mL) | 14 (≈ 6.2 µg/mL) | Non-toxic |  |  |  |  |  | 
O=c1[nH]c2ccccc2n1S(=O)(=O)c1ccc([N+](=O)[O-])cc1 |  | > 24 | > 24 |  |  |  |  |  |  | 
O=c1cc(OCc2ccccc2)ccn1Cc1ccccc1Cl | > 20000 | 7 (≈ 2.28 µg/mL) | 15 (≈ 4.89 µg/mL) | Non-toxic |  |  |  |  |  | 
CCCc1ccc(Oc2ccc([N+](=O)[O-])cc2Cl)c(O)c1 | < 20 | 4 (≈ 1.23 µg/mL) | 6 (≈ 1.85 µg/mL) | Non-toxic | 1.5 |  |  |  |  | 
CCCc1ccc(Oc2cccc(CCO)c2)c(O)c1 |  | > 6 | > 6 | Non-toxic | > 6 |  |  |  |  | 
Nc1ccc(Nc2ccccc2)c(N)c1 |  | > 6 | > 6 | Non-toxic | < 1.5 |  |  |  |  | 

— ChEMBL document CHEMBL1240506, “Identification and development of novel inhibitors of Toxoplasma gondii enoyl reductase” (J Med Chem, 2010)
